Active and inactive are the calls of the source. The calls are words filed in the database; no cut-off is given here.
What was measured:
[1] = system: DU-145; assay: Induction of apoptosis in human DU145 cells assessed as increase in caspase-3 activity using Ac-DEVD-AMC as substrate at 20 uM by fluorometric method; type: functional, cell-based; details: TDE = time-dependent effect
How it was run: (§1)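 Cells treated with 20 μM for the stated times. Pellets lysed on ice 15 min, spun at 14 000g for 15 min at 4 °C. Supernatant assayed in buffer containing CHAPS, 10% glycerol, 2 mM EDTA, 5 mM DTT for 2 h at 37 °C. Fluorescence read at ex 380/em 440 nm.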

[2] = system: PC-3; assay: Induction of apoptosis in human PC3 cells assessed as PARP cleavage at 20 uM after 12 hrs by western blot analysis; type: functional, cell-based
How it was run: (§2)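 Cells exposed to 20 μM for the stated times. Lysis in RIPA plus protease inhibitors, BCA protein assay, equal protein on 12% SDS-PAGE, transfer to nitrocellulose. Blocking in 5% milk/TBST 1 h; primary antibodies overnight at 4 °C; secondary 1:2000 for 45 min; ECL detection. GAPDH served as loading control.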

[3] = system: DU-145; assay: Antiproliferative activity against human DU145 cells assessed as inhibition of cell viability after 24 hrs by MTT assay; type: functional, cell-based; details: DU-145, 24 h
How it was run: (§3)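 Cells grown to 50–70% confluence (RWPE1 in K-SFM with pituitary extract and EGF; the other lines in RPMI 1640 with 10% FBS), 5% CO2, 37 °C. Treated for 24 h with DMSO vehicle, compounds, or cisplatin as positive control. MTT (5 mg/mL) added for 4 h, formazan dissolved in DMSO, absorbance read at 570 nm. Viability taken relative to untreated cells after blank subtraction, IC50 fitted from % viability, at least three experiments.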

[4] = molecular target: Breast cancer type 1 susceptibility protein (Homo sapiens) (UniProt P38398); assay: Inactivation of BRCA1 in human PC3 cells assessed as decline in BRCA1 phosphorylation at Ser1524 at 20 uM after 8 hrs by western blot analysis; type: cell-based; details: PC-3
How it was run: (§4)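 Cells treated at 20 μM for various times, lysed in RIPA buffer with protease/phosphatase inhibitors, protein quantified by BCA. Equal protein run on 12% SDS-PAGE, transferred to nitrocellulose, blocked 1 h in 5% milk/TBST, primary antibodies overnight at 4 °C, secondary 1:2000 for 45 min, ECL detection on film. GAPDH used as loading control.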

[5] = Cell cycle arrest in human PC3 cells assessed as accumulation at G2/M phase at 20 uM after 24 hrs by propidium iodide staining based flow cytometry (reference value: 10.43%); type: functional; details: PC-3
[6] = Cell cycle arrest in human PC3 cells assessed as accumulation at S phase at 10 uM after 24 hrs by propidium iodide staining based flow cytometry (reference value: 22.07%); type: functional; details: PC-3
[7] = Decrease in BRCA1 protein expression in human PC3 cells at 20 uM after 2 to 48 hrs by western blot analysis; type: functional, cell-based; details: PC-3; how it was run: as §4
[8] = system: DU-145; assay: Cell cycle arrest at G0/G1 phase in human DU145 cells after 24 hrs by propidium iodide staining based flow cytometry; type: functional
[9] = system: DU-145; assay: Cell cycle arrest in human DU145 cells assessed as accumulation at subG1 phase at 20 uM after 24 hrs by propidium iodide staining based flow cytometry (reference value: 0.28%); type: functional
[10] = molecular target: Serine/threonine-protein kinase ATR (Homo sapiens) (UniProt Q13535); assay: Activation of ATR in human DU145 cells assessed as ChK1 phosphorylation at Ser296 at 20 uM after 12 hrs by western blot analysis; type: cell-based; details: DU-145; how it was run: as §4
[11] = system: NCI-H1299; assay: Antiproliferative activity against human NCI-H1299 cells assessed as inhibition of cell viability after 24 hrs by MTT assay; type: functional, cell-based; details: NCI-H1299, 24 h; how it was run: as §3
[12] = Cell cycle arrest in human PC3 cells assessed as accumulation at subG1 phase at 20 uM after 24 hrs by propidium iodide staining based flow cytometry (reference value: 0.13%); type: functional; details: PC-3
[13] = Cell cycle arrest in human PC3 cells assessed as accumulation at G0/G1 phase at 20 uM after 24 hrs by propidium iodide staining based flow cytometry (reference value: 66.57%); type: functional; details: PC-3
[14] = system: PC-3; assay: Induction of apoptosis in human PC3 cells assessed as cleaved caspase-3 level at 20 uM after 12 hrs by western blot analysis; type: functional, cell-based; how it was run: as §2
[15] = system: PC-3; assay: Induction of apoptosis in human PC3 cells assessed as increase in caspase-3 activity using Ac-DEVD-AMC as substrate at 20 uM by fluorometric method; type: functional, cell-based; details: TDE = time-dependent effect; how it was run: as §1
[16] = system: PC-3; assay: Induction of ROS generation in human PC3 cells at 20 uM after 6 hrs by DCFH-DA staining based flow cytometry; type: functional, cell-based
How it was run: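 Cells in RPMI 1640 with 10% FBS, 5% CO2, 37 °C, treated at 50−70% confluence (DMSO vehicle). After exposure, cells were loaded with 10 μM DCFH-DA for 30 min at 37 °C, washed, resuspended in PBS, and read at once by flow cytometry. For NAC runs, cells got 5 mM NAC 1 h before compound. ROS reported as ratio relative to untreated control.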

[17] = system: DU-145; assay: Induction of apoptosis in human DU145 cells assessed as necrotic cells at 20 uM after 24 hrs by Annexin V-FITC/propidium iodide staining based flow cytometry (reference value: 0.21%); type: functional
How it was run: (§5)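 Cells seeded in 6-well plates for 24 h, then given 20 μM for the stated times. Cells were trypsinized, PBS-washed, stained with annexin V-FITC/PI, and analysed immediately by flow cytometry. Means ± SD of three independent experiments; Student's t test against untreated control.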

[18] = molecular target: Serine/threonine-protein kinase ATR (Homo sapiens) (UniProt Q13535); assay: Activation of ATR in human PC3 cells assessed as ChK1 phosphorylation at Ser296 at 20 uM after 12 hrs by western blot analysis; type: cell-based; details: PC-3; how it was run: as §4
[19] = system: DU-145; assay: Induction of apoptosis in human DU145 cells assessed as necrotic cells at 20 uM after 12 hrs by Annexin V-FITC/propidium iodide staining based flow cytometry (reference value: 0.21%); type: functional; how it was run: as §5
[20] = Decrease in cyclin E protein expression in human DU145 cells by western blot analysis; type: functional, cell-based; details: DU-145, TDE = time-dependent effect
How it was run: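 Western blot of cyclin D1, cyclin E, Cdk4 and p21 in PC3 and DU145 lysates. Lysis in RIPA buffer plus protease inhibitors, BCA quantification, 12% SDS-PAGE, nitrocellulose transfer, milk block, primaries overnight at 4 °C, secondary 1:2000 for 45 min, ECL read-out. GAPDH served as loading control.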

[21] = system: NCI-H446; assay: Antiproliferative activity against human NCI-H446 cells assessed as inhibition of cell viability after 24 hrs by MTT assay; type: functional, cell-based; details: NCI-H446, 24 h; how it was run: as §3
[22] = system: DU-145; assay: Induction of apoptosis in human DU145 cells assessed as early apoptotic cells at 20 uM after 24 hrs by Annexin V-FITC/propidium iodide staining based flow cytometry (reference value: 1.60%); type: functional; how it was run: as §5
[23] = system: PC-3; assay: Induction of DNA damage in human PC3 cells assessed as gamma-H2AX phosphorylation at ser139 at 20 uM by western blot analysis; type: functional, cell-based; details: TDE = time-dependent effect; how it was run: as §4
[24] = system: DU-145; assay: Induction of apoptosis in human DU145 cells assessed as late apoptotic cells at 20 uM after 8 hrs by Annexin V-FITC/propidium iodide staining based flow cytometry (reference value: 1.53%); type: functional; how it was run: as §5
[25] = system: DU-145; assay: Induction of apoptosis in human DU145 cells assessed as PARP cleavage at 20 uM after 12 hrs by western blot analysis; type: functional, cell-based; how it was run: as §2

Serine/threonine-protein kinase ATR (Homo sapiens), sequence (Q13535 whole entry, looked up): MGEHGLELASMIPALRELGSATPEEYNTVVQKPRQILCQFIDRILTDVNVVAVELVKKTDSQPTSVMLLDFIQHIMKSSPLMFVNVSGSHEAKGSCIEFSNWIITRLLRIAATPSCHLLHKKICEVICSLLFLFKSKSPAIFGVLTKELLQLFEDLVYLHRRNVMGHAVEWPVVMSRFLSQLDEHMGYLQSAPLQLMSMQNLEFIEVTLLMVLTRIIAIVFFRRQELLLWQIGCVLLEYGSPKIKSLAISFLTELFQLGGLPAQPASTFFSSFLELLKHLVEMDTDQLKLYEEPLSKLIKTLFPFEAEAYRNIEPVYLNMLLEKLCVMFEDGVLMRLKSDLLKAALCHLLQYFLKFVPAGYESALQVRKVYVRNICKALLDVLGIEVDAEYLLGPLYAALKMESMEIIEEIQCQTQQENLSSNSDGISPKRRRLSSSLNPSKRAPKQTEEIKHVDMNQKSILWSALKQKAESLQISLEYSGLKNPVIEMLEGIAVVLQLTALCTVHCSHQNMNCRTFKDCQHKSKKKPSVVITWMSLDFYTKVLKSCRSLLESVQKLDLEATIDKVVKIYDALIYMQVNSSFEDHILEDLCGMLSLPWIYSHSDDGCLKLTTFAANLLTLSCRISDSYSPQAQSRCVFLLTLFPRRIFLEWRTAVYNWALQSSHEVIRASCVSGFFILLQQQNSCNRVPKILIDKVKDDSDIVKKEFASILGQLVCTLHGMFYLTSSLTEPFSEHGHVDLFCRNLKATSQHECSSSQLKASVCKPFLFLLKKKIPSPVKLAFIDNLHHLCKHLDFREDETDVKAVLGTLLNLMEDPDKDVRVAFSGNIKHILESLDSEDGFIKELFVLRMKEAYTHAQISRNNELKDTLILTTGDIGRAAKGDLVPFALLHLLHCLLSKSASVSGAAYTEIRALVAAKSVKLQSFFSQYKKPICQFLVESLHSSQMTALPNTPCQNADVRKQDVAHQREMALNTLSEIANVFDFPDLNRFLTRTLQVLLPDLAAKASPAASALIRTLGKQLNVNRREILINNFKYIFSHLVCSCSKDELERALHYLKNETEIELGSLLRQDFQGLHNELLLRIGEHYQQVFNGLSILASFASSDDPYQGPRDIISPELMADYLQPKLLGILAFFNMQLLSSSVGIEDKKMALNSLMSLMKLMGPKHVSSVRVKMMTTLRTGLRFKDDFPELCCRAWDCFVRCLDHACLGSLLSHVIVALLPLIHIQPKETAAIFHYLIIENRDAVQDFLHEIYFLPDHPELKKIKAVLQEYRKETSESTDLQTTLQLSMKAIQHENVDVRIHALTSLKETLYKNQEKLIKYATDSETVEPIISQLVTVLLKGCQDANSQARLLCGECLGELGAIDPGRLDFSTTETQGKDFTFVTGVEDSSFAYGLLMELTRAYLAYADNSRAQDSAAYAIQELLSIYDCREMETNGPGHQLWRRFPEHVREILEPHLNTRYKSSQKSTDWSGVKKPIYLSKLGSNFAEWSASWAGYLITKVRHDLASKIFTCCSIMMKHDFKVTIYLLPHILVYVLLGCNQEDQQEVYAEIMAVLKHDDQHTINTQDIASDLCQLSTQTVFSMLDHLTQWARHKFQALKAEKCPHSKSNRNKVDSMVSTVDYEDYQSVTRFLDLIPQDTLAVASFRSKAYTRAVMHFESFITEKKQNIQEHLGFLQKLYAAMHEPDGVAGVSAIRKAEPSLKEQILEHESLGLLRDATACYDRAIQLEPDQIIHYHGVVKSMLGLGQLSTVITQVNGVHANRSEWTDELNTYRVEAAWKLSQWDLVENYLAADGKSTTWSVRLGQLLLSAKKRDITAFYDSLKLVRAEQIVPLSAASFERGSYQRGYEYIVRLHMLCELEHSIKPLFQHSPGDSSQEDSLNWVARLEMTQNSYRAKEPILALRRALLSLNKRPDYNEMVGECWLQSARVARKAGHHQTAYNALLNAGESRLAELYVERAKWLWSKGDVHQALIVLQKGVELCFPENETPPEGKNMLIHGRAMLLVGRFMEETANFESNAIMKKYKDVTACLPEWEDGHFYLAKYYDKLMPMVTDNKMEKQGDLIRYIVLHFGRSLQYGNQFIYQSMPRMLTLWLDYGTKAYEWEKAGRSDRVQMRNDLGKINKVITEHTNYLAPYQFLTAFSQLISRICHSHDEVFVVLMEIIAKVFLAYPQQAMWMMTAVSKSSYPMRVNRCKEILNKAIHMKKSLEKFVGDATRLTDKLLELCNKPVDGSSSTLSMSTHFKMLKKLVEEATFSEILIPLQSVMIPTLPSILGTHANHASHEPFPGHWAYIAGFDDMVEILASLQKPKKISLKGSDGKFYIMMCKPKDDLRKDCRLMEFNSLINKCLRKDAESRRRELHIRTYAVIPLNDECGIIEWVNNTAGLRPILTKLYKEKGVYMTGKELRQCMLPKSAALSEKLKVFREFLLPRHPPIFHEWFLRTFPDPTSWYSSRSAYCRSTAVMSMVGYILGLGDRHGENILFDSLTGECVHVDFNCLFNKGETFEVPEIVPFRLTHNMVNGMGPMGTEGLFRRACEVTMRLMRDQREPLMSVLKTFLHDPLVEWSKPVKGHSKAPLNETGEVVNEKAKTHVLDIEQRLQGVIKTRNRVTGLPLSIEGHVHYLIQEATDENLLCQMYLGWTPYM
Breast cancer type 1 susceptibility protein (Homo sapiens), sequence (P38398 whole entry, looked up): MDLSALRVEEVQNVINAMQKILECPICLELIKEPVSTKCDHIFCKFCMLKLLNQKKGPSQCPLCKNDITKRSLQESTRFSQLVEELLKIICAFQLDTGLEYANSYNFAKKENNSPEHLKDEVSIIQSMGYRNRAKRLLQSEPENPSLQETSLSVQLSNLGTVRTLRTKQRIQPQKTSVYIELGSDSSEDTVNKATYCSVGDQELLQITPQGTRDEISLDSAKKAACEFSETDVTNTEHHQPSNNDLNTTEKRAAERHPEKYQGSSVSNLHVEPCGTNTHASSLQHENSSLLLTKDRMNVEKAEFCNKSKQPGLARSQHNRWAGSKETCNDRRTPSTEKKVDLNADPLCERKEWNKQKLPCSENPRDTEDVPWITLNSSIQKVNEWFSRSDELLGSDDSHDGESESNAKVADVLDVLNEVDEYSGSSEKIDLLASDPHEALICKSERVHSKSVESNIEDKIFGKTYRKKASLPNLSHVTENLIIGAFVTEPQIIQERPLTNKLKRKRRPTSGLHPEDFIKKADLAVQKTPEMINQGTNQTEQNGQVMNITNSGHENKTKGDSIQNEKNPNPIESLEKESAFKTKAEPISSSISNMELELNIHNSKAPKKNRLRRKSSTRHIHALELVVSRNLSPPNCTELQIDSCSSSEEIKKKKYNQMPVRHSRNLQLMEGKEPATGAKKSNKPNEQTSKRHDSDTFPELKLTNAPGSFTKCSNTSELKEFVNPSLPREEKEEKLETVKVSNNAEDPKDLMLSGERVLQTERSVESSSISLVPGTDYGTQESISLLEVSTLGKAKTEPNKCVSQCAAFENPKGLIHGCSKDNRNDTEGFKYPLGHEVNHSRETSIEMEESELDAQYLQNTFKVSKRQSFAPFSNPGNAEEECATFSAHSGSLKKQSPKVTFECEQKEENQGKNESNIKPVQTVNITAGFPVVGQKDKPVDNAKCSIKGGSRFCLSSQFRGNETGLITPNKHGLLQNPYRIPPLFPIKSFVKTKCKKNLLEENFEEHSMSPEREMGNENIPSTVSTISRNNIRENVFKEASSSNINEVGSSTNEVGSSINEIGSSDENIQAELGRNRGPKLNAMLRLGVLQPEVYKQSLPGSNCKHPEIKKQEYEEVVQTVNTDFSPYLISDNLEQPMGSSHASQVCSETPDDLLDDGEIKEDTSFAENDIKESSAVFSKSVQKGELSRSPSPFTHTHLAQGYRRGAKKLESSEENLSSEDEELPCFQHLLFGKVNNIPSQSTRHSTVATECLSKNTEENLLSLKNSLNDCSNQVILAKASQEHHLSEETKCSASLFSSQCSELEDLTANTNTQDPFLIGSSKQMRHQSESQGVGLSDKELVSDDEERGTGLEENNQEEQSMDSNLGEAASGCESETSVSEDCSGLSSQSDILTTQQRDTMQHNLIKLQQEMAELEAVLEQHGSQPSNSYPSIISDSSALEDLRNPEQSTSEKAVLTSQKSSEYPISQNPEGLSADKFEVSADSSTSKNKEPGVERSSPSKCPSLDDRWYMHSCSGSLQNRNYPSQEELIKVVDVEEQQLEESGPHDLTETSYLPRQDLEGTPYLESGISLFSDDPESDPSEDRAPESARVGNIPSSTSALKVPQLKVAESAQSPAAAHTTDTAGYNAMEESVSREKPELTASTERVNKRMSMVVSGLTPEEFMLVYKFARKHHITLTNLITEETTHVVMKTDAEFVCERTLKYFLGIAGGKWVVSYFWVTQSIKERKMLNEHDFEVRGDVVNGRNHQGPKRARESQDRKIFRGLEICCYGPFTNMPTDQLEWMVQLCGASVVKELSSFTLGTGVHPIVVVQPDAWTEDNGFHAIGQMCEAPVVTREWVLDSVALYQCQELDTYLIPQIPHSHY

With `C=C[C@@](C)(O)CC[C@@H]1C(C)=CC[C@@H]2C(C)(C)CCC[C@@]12C` the Activity [1] was “tde”, the Activity [2] was “Active” and the IC50 [3] was 28.5 µM. The inhibition [4] was “Active”, the Activity [5] was 10.9% and the Activity [6] was 13.9%. The inhibition [7] was “inactive”, the Activity [8] was “Dose-dependent effect” and the Activity [9] was 2.82%. The Activity [10] was “Active”, the IC50 [11] was 35.1 µM and the Activity [12] was 2.39%. For the same compound, the Activity [13] was 82.5%, the Activity [14] was “Active” and the Activity [15] was “tde”. For the same compound, the Activity [16] was “inactive”, the Activity [17] was 4.55% and the Activity [18] was “Active”. The Activity [19] was 1.05%, the inhibition [20] was “tde” and the IC50 [21] was 39.5 µM. The Activity [22] was 7.16%, the Activity [23] was “tde” and the Activity [24] was 8.94%. The Activity [25] was “Active”.

From ChEMBL document CHEMBL3297648, “Diterpenoids from the Chinese liverwort Heteroscyphus tener and their antiproliferative effects” (J Nat Prod, 2014)
